# Test results published in ChEMBL document CHEMBL1143851, “Antimicrobial susceptibilities of Peptostreptococcus anaerobius and the newly described Peptostreptococcus stomatis isolated from various human sources” (2007).
# Tests used:
# [1] = test system: Peptostreptococcus anaerobius; test: Antibacterial activity against Peptostreptococcus anaerobius; assay type: functional
# Procedure, shortened: (§1)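 Clinical isolates (1985–2005) revived from −70°C stocks and subcultured on brucella blood agar. Etest MICs: 48-h anaerobic growth on prereduced brucella and fastidious anaerobe agars (5% defibrinated sheep blood, hemin, vitamin K1) suspended in 0.9% NaCl to 1–2 McFarland, spread on fresh plates of both media; incubated anaerobically at 37°C for 48 h (72 h for slow growers).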
# [2] = test system: Peptostreptococcus stomatis; test: Antibacterial activity against Peptostreptococcus stomatis; assay type: functional; procedure, shortened: as §1
compound,measurement,setting,value
Cc1ncc([N+](=O)[O-])n1CCO [METRONIDAZOLE],MIC50,[1],0.094 µg/mL
same,MIC90,[1],0.19 µg/mL
same,MIC50,[2],< 0.016 µg/mL
same,MIC90,[2],0.047 µg/mL
CCC[C@@H]1C[C@@H](C(=O)N[C@@H]([C@H]2O[C@H](SC)[C@H](O)[C@@H](O)[C@H]2O)[C@H](C)Cl)N(C)C1 [CLINDAMYCIN],MIC50,[1],0.19 µg/mL
same,MIC90,[1],0.75 µg/mL
same,MIC50,[2],< 0.016 µg/mL
same,MIC90,[2],0.016 µg/mL
CC1(C)S[C@@H]2[C@H](NC(=O)[C@H](N)c3ccc(O)cc3)C(=O)N2[C@H]1C(=O)O [AMOXICILLIN],MIC50,[1],0.125 µg/mL
same,MIC90,[1],0.38 µg/mL
same,MIC50,[2],< 0.016 µg/mL
same,MIC90,[2],0.094 µg/mL
C[C@@H](O)[C@H]1C(=O)N2C(C(=O)O)=C(S[C@@H]3CN[C@H](C(=O)Nc4cccc(C(=O)O)c4)C3)[C@H](C)[C@H]12 [ERTAPENEM],MIC50,[1],0.25 µg/mL
same,MIC90,[1],0.38 µg/mL
same,MIC50,[2],0.047 µg/mL
same,MIC90,[2],0.19 µg/mL
CC[C@H]1OC(=O)[C@H](C)[C@@H](O[C@H]2C[C@@](C)(OC)[C@@H](O)[C@H](C)O2)[C@H](C)[C@@H](O[C@@H]2O[C@H](C)C[C@H](N(C)C)[C@H]2O)[C@](C)(O)C[C@@H](C)CN(C)[C@H](C)[C@@H](O)[C@]1(C)O [AZITHROMYCIN],MIC50,[1],0.5 µg/mL
same,MIC90,[1],1 µg/mL
same,MIC50,[2],0.19 µg/mL
same,MIC90,[2],0.75 µg/mL
COc1c(N2C[C@@H]3CCCN[C@@H]3C2)c(F)cc2c(=O)c(C(=O)O)cn(C3CC3)c12 [MOXIFLOXACIN],MIC50,[1],0.125 µg/mL
same,MIC90,[1],0.125 µg/mL
same,MIC50,[2],0.094 µg/mL
same,MIC90,[2],0.125 µg/mL
CO[C@@]1(NC(=O)Cc2cccs2)C(=O)N2C(C(=O)O)=C(COC(N)=O)CS[C@@H]21 [CEFOXITIN],MIC50,[1],0.38 µg/mL
same,MIC90,[1],0.75 µg/mL
same,MIC50,[2],0.064 µg/mL
same,MIC90,[2],0.38 µg/mL
